# ChEMBL document CHEMBL1127563, “Novel acyl-CoA:cholesterol acyltransferase inhibitors. Synthesis and biological activity of 3-quinolylurea derivatives” (J Med Chem, 1994)
# Values joined by “and” are separate entries in the source; they are usually repeats but may differ in a detail not shown here. Equal values may be shown once.
# Columns and labels:
# [1] = target: T1, Sterol O-acyltransferase 1 (Rattus norvegicus, UniProt O70536); experiment: Inhibitory activity against acyl coenzyme A:cholesterol acyltransferase in rat microsomes; set-up: species or system Microsome
# T1 sequence (O70536 whole entry): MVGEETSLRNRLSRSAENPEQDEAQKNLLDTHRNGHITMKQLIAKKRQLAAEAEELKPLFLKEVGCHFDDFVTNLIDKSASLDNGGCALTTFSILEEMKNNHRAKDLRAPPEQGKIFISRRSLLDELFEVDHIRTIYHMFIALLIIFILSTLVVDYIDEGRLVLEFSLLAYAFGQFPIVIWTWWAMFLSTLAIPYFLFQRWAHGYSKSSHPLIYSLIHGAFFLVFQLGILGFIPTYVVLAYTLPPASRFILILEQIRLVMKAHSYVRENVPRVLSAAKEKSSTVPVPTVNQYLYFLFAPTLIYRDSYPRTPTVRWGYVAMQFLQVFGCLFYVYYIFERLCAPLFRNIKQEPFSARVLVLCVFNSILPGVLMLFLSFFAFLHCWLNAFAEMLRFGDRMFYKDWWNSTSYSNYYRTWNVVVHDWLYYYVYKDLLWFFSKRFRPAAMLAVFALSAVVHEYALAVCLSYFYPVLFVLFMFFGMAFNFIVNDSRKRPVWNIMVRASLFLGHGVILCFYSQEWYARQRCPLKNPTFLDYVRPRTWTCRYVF
# In short: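 Rat intestinal mucosal microsomes (male Sprague–Dawley, 6 weeks), 0.2 mg protein preincubated at 37 °C for 15 min in 0.154 M phosphate buffer with fatty-acid-free BSA and compound in DMSO; cholesteryl ester formation from [1-14C]oleoyl-CoA and endogenous cholesterol by scintillation counting. IC50 from inhibition curves.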
# [2] = target: T2, Sterol O-acyltransferase 1 (Rattus norvegicus) (UniProt O70536); experiment: Inhibitory activity against acyl coenzyme A:cholesterol acyltransferase at 10 e-6 M in rat microsomes; conditions: Microsome
# T2 sequence (whole entry): T1 sequence (O70536 whole entry)
# In short: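 Intestinal mucosal microsomes from male 6-week-old Sprague–Dawley rats (100800g pellet); 0.2 mg protein preincubated 15 min at 37 °C in 0.154 M phosphate buffer with fatty-acid-free BSA, compound in DMSO added before preincubation at 1 μM final. Labeled cholesteryl ester from [1-14C]oleoyl-CoA and endogenous cholesterol, scraped and scintillation counted; % inhibition.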
# Cricetinae gen. sp. [3] = experiment: Plamsa cholesterol leval was measured in hamsters at 0.0001% cholesterol diet as a dietary admixture; type: functional, organism-based
# In short: (§1)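 Male Golden hamsters, 10 weeks old, were fed either a stock diet or a cholesterol diet. The compound was mixed into the diet at 0.0001%, 0.0003% or 0.001% and given for 14 days. Animals were housed individually at 23 ± 1 °C and were not fasted. Blood was taken from the orbital sinus, and plasma cholesterol was measured enzymatically.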
# Cricetinae gen. sp. [4] = experiment: Plamsa cholesterol leval was measured in hamsters at 0.001% cholesterol diet as a dietary admixture; type: functional, organism-based; in short: as §1
# Cricetinae gen. sp. [5] = experiment: Plamsa cholesterol leval was measured in hamsters at 0.0003% cholesterol diet as a dietary admixture; conditions: Mesocricetus auratus
IC50 [1] [nM],inhibition [2] [%],Compound,Plasma cholesterol (Cricetinae gen. sp. [3]),Plasma cholesterol (Cricetinae gen. sp. [4]),Plasma cholesterol (Cricetinae gen. sp. [5]) [mg/dL]
15,97.3,Cc1cc(C)c2ncc(NC(=O)Nc3c(F)cc(F)cc3F)c(-c3ccccc3Cl)c2c1,–,–,–
–,84.5,Cc1ccc2ncc(NC(=O)Nc3ccc(F)cc3F)c(-c3ccccc3)c2c1,–,–,–
21.7,96.9,Cc1ccc2ncc(NC(=O)Nc3ccc(F)cc3F)c(-c3ccccc3C)c2c1,–,–,–
160,87.4,Cc1ccc(-c2c(NC(=O)Nc3ccc(F)cc3F)cnc3ccc(Cl)cc23)cc1,–,–,–
121,92.7,COc1ccc(-c2c(NC(=O)Nc3ccc(F)cc3F)cnc3ccc(Cl)cc23)cc1,–,–,–
149,87.3,Cc1cccc2ncc(NC(=O)Nc3ccc(F)cc3F)c(-c3ccccc3Cl)c12,–,–,–
–,85.9,COc1ccc2ncc(NC(=O)Nc3ccc(F)cc3F)c(-c3ccccc3)c2c1,–,–,–
> 1000,9.4,CN(C(=O)Nc1cnc2ccc(Cl)cc2c1-c1ccccc1)c1ccc(F)cc1F,–,–,–
12,97.6,Cc1cc(Cl)cc2c(-c3ccccc3Cl)c(NC(=O)Nc3ccc(F)cc3F)cnc12,–,–,–
800,66.5,O=C(Nc1ccc(F)cc1)Nc1cnc2ccc(Cl)cc2c1-c1ccccc1,–,–,–
864,47.6,COc1ccc(NC(=O)Nc2cnc3ccc(Cl)cc3c2-c2ccccc2)c(OC)c1,–,–,–
125,91.8,O=C(Nc1ccc(F)cc1F)Nc1cnc2ccccc2c1-c1ccccc1Cl,–,–,–
–,90.1,O=C(Nc1ccc(F)cc1F)Nc1cnc2ccc(C(F)(F)F)cc2c1-c1ccccc1,–,–,–
9.3,98.6,Cc1cc2c(-c3ccccc3C)c(NC(=O)Nc3ccc(F)cc3F)cnc2cc1Cl,–,–,–
534,77,O=C(Nc1ccc(F)cc1F)Nc1cnc2ccc(Cl)cc2c1-c1ccc(Cl)cc1,–,–,–
929,75,O=C(Nc1ccccc1F)Nc1cnc2ccc(Cl)cc2c1-c1ccccc1,–,–,–
–,87.8,CSc1ccc2ncc(NC(=O)Nc3ccc(F)cc3F)c(-c3ccccc3)c2c1,–,–,–
28,98,Cc1cc(C)c2ncc(NC(=O)Nc3c(C(C)C)cccc3C(C)C)c(-c3ccccc3Cl)c2c1,–,–,–

IC50 [1] [nM],inhibition [2] [%],Compound,Plasma cholesterol (Cricetinae gen. sp. [3]),Plasma cholesterol (Cricetinae gen. sp. [4]),Plasma cholesterol (Cricetinae gen. sp. [5]) [mg/dL]
–,85.4,Cc1cc(C)c2nc(C)c(NC(=O)Nc3ccc(F)cc3F)c(-c3ccccc3Cl)c2c1,–,–,–
90.6,88.5,O=C(Nc1ccc(F)cc1F)Nc1cnc2ccc(Cl)cc2c1-c1cccc(Cl)c1,–,–,–
21.2,98,O=C(Nc1ccc(F)cc1F)Nc1cnc2ccc(Cl)cc2c1-c1ccccc1Cl,–,–,–
14,99.3,CC(C)c1ccc2ncc(NC(=O)Nc3ccc(F)cc3F)c(-c3ccccc3Cl)c2c1,–,–,–
8.9,97.6,Cc1cc(Cl)c2ncc(NC(=O)Nc3ccc(F)cc3F)c(-c3ccccc3Cl)c2c1,–,–,–
16.8,98.5,Cc1ccc2ncc(NC(=O)Nc3ccc(F)cc3F)c(-c3ccccc3Cl)c2c1,–,–,–
–,61.6,CCCCN(C(=O)Nc1ccc(F)cc1F)c1cnc2ccc(Cl)cc2c1-c1ccccc1,–,–,–
–,85.5,O=C(Nc1ccc(F)cc1F)Nc1cnc2ccc(Br)cc2c1-c1ccccc1,–,–,–
> 1000,5,O=C(Nc1ccccc1)Nc1cnc2ccc(Cl)cc2c1-c1ccccc1,–,–,–
1300,51.5,O=C(Nc1ccc(Cl)cc1)Nc1cnc2ccc(Cl)cc2c1-c1ccccc1,–,–,–
24,98.2,COc1ccccc1-c1c(NC(=O)Nc2ccc(F)cc2F)cnc2ccc(Cl)cc12,–,–,–
215,88.3,O=C(Nc1ccc(F)cc1F)Nc1cnc2ccc(Cl)cc2c1-c1ccccc1,–,–,–
–,91.6,CC(C)c1ccc2ncc(NC(=O)Nc3ccc(F)cc3F)c(-c3ccccc3)c2c1,–,–,–
9.2,98.9,Cc1cc(C)c2ncc(NC(=O)Nc3ccc(F)cc3F)c(-c3ccccc3Cl)c2c1,–,–,–
28.7,97.2,Cc1ccccc1-c1c(NC(=O)Nc2ccc(F)cc2F)cnc2ccc(Cl)cc12,–,–,–
14,99.2,CCc1ccc2ncc(NC(=O)Nc3ccc(F)cc3F)c(-c3ccccc3Cl)c2c1,–,–,–
12,98.5,Cc1cc(C)c2ncc(NC(=O)Nc3ccc(F)cc3F)c(-c3ccccc3C)c2c1,–,–,–

Compound,IC50 [1] [nM],inhibition [2] [%],Plasma cholesterol (Cricetinae gen. sp. [3]),Plasma cholesterol (Cricetinae gen. sp. [4]),Plasma cholesterol (Cricetinae gen. sp. [5]) [mg/dL]
Cc1cc2ncc(NC(=O)Nc3ccc(F)cc3F)c(-c3ccccc3Cl)c2cc1C,5.8,99.6,169 mg/dL and 279 mg/dL,95 mg/dL and 213 mg/dL,245
